# Calls of active or inactive are those of the source. The rule behind the calls is not given here.
# Experiments:
# [1] = Half life in mouse at 30 mg/kg, po; assay type: ADME, organism-based; set-up: dose 30 mg/kg, route oral; conditions: in vivo
# Trypanosoma cruzi [2] = assay: Antitrypanosomal activity against Trypanosoma cruzi Tulahuen amastigotes in mouse 3T3 cells by beta-galactosidase reporter gene assay; assay type: functional, organism-based; conditions: NIH3T3
# In short: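 Tulahuen strain (TCII lineage) grown as intracellular amastigotes in murine 3T3 fibroblasts in 96-well plates. EC50 determined from triplicate screens. Standard errors within assays stayed below 15%.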
# [3] = Toxicity against mouse 3T3 cells by resazurin assay; assay type: cell-based; conditions: NIH3T3 cells
# In short: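 Murine 3T3 fibroblasts screened separately from the parasites. Host-cell growth was quantified by resazurin read-out and EC50 determined.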
# Trypanosoma cruzi [4] = assay: Antitrypanosomal activity against Trypanosoma cruzi infected mouse model of acute Chagas disease assessed as parasitemia burden in blood at 50 mg/kg, po administered twice daily for 14 days relative to untreated control; assay type: functional
# [5] = Plasma concentration in mouse at 30 mg/kg, po after 1 hr; assay type: ADME, organism-based; set-up: dose 30 mg/kg, route oral
# Trypanosoma cruzi [6] = assay: (§1) Antitrypanosomal activity against Trypanosoma cruzi Tulahuen infected BALB/c mouse model of acute Chagas disease assessed as parasitemia burden in blood at 20 mg/kg, po administered twice daily 7 days after parasite infection for 21 days measured 100 days postinfection by PCR assay relative to untreated control; assay type: functional, organism-based; set-up: dose 20 mg/kg
# In short: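 Female BALB/c mice (7–8 wk) infected s.c. with 1 × 10^4 Tulahuen trypomastigotes; blood parasites seen by day 7. Groups of 6 dosed by oral gavage twice daily, days 7–27, in 20% (w/v) hydroxypropyl beta-cyclodextrin vehicle. Vehicle group as control. Mice sacrificed at day 100; 200 µL whole blood tested by PCR for T. cruzi; scored as positive mice per group.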
# [7] = Terminal half life in mouse; assay type: ADME, organism-based; conditions: in vivo, read-out: beta t1/2 (converted)
# [8] = Terminal half life in rat; assay type: ADME, organism-based; conditions: in vivo, read-out: beta t1/2 (converted)
# [9] = Cmax in Trypanosoma cruzi infected BALB/c mouse model of acute Chagas disease at 50 mg/kg, po administered as single dose; assay type: ADME, organism-based; set-up: dose 50 mg/kg, route oral; conditions: in vivo
# In short: (§2)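 BALB/c females, 7–8 weeks, ~20 g, groups of three; single oral gavage at 50 mg/kg, given as a 10 mg/ml suspension in 20% (w/v) hydroxypropyl beta-cyclodextrin, 100 µL. Tail blood (40 µL) taken at timed intervals into heparinized capillaries. Plasma was separated, frozen and analysed later. Sampling ran to 5 hr. Values are averages from 3 mice.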
# Mus musculus [10] = assay: Toxicity in Trypanosoma cruzi Tulahuen infected BALB/c mouse model of acute Chagas disease assessed as mouse survival at 50 mg/kg, po administered twice daily 7 days after parasite infection for 21 days measured 100 days postinfection; assay type: organism-based; set-up: dose 50 mg/kg, route oral; conditions: in vivo, 2400 h
# In short: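 Subcutaneous infection of female BALB/c mice (7–8 wk) with 1 × 10^4 Tulahuen trypomastigotes. Groups of 6 given oral gavage twice daily, days 7–27, in 20% (w/v) hydroxypropyl beta-cyclodextrin. Parasitemia followed by counting 50 high-power fields of 5 µL tail blood through day 97. Pre-morbid mice euthanized; survival and side effects recorded to termination at day 100.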
# Mus musculus [11] = assay: Toxicity in Trypanosoma cruzi Tulahuen infected BALB/c mouse model of acute Chagas disease assessed as incidence of side effects at 50 mg/kg, po administered twice daily 7 days after parasite infection for 21 days; assay type: organism-based; set-up: dose 50 mg/kg, route oral; conditions: in vivo
# In short: (§3)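 BALB/c females, 7–8 weeks, infected subcutaneously with 1 × 10^4 Tulahuen trypomastigotes; all were parasitemic by day 7. Groups of 6 were dosed by oral gavage twice daily on days 7–27 in 20% (w/v) hydroxypropyl beta-cyclodextrin, 100 µL per dose; vehicle group as control. Parasitemia was counted in 5 µL tail blood over 50 high-power fields through day 97. At day 100, 200 µL whole blood was tested by PCR.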
# [12] = target: Sterol 14-alpha demethylase (Trypanosoma cruzi (strain CL Brener), UniProt Q7Z1V1); assay: Binding affinity to Trypanosoma cruzi lanosterol 14-alpha-demethylase expressed in Escherichia coli assessed as equilibrium dissociation constant for enzyme-inhibitor complex by difference spectroscopy
# [13] = target: Sterol 14-alpha demethylase (Trypanosoma cruzi (strain CL Brener)) (UniProt Q7Z1V1); assay: Binding affinity to Trypanosoma cruzi lanosterol 14-alpha-demethylase expressed in Escherichia coli assessed as enzyme spectral change by difference spectroscopy
# [14] = AUC (0 to 5 hrs) in Trypanosoma cruzi infected BALB/c mouse model of acute Chagas disease at 50 mg/kg, po administered as single dose; assay type: ADME, organism-based; set-up: dose 50 mg/kg, route oral; conditions: in vivo; in short: as §2
# [15] = Tmax in Trypanosoma cruzi infected BALB/c mouse model of acute Chagas disease at 50 mg/kg, po administered as single dose; assay type: ADME, organism-based; set-up: dose 50 mg/kg, route oral; conditions: in vivo; in short: as §2
# Trypanosoma cruzi [16] = assay: as §1, with “50” for “20”; assay type: functional, organism-based; set-up: dose 50 mg/kg; in short: as §3
# Sterol 14-alpha demethylase, sequence (Q7Z1V1 whole entry): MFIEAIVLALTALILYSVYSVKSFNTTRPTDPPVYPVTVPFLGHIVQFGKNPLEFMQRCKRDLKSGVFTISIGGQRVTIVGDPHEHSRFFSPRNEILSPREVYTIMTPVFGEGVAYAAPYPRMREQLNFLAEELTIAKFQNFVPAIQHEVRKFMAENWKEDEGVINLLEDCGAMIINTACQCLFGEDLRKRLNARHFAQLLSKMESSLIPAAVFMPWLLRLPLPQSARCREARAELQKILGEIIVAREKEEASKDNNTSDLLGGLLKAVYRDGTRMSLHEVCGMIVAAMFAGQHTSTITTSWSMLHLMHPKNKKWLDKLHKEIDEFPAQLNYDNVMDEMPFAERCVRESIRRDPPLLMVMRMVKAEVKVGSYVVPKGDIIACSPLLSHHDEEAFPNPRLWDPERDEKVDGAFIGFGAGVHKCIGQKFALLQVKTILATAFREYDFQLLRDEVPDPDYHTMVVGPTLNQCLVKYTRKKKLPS
# Sterol 14-alpha demethylase (Trypanosoma cruzi (strain CL Brener)), sequence (Q7Z1V1 whole entry, looked up): as the sequence (Q7Z1V1 whole entry) above
SMILES,half-life [1],EC50 (Trypanosoma cruzi [2]),EC50 [3],Activity (Trypanosoma cruzi [4]),concentration at 1 h [5],Activity (Trypanosoma cruzi [6]),half-life [7],half-life [8],Cmax [9],Activity (Mus musculus [10]),Activity (Mus musculus [11]),Kd [12],Activity [13],AUC(0-t) at 4 h [14],Tmax [15],Activity (Trypanosoma cruzi [16])
c1ccc(-c2ccc(Cn3cncc3CNc3ccc(-c4nc5ccccc5s4)c(-c4ccccc4)c3)cc2)cc1,4 h,7 nM,> 1000 nM,1%,16 µM,–,–,–,–,–,–,–,–,–,–,–
CC[C@@H]([C@H](C)O)n1ncn(-c2ccc(N3CCN(c4ccc(OC[C@@H]5CO[C@@](Cn6cncn6)(c6ccc(F)cc6F)C5)cc4)CC3)cc2)c1=O [POSACONAZOLE],–,–,–,–,–,Active,7 h,7 h,–,–,–,–,–,–,–,–
Nc1cc(-c2ccccc2)ccc1Cn1cncc1CNc1ccc(-c2nc3ccccc3s2)c(-c2ccccc2)c1,–,0.4 nM,> 1000 nM,–,–,Active,–,–,7200 ng/mL,Non-toxic,Non-toxic,< 2200 nM,Active,28700 ng·h/mL,1.7 h,–
Nc1cc(-c2ccccc2)ccc1Cn1cncc1CNc1ccc(Cl)c(-c2ccccc2)c1,–,1.2 nM,> 1000 nM,–,–,–,–,–,2400 ng/mL,Non-toxic,Non-toxic,< 2200 nM,Active,6300 ng·h/mL,0.8 h,inactive

# From ChEMBL document CHEMBL1136968, “Structurally simple inhibitors of lanosterol 14alpha-demethylase are efficacious in a rodent model of acute Chagas disease” (J Med Chem, 2009)
